Screening results deposited in PubChem BioAssay by The Scripps Research Institute Molecular Screening Center.
CHO-K1 Ca ag: M1 agonist counterscreen hit in parental CHO-K1 cells | Fluo-8 calcium fluorescence; scaled to maximal ATP response, vehicle zero | activation, % at 3 µM | 360,000 compounds, 0.48% hits | AID 602248; in the data active = activation above about 15%;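 note: untransfected CHO-K1 host cells lacking M1 receptor as counterscreen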
OX1R antag-1: blocks the human orexin 1 receptor. O43613. CHO/OX1R cells, Fluo-8 calcium fluorescence, orexin A. inhibition, % at 5 µM. 330,000 compounds, 0.43% hits;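 active = inhibition above its plate's threshold, mean inhibition of all tested compounds on the plate plus 3 SD, cut at about 37% in these data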;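 note: 0% = orexin A challenge wells and 100% = SB-334867-A antagonist wells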
Target sequence (O43613 whole entry, looked up): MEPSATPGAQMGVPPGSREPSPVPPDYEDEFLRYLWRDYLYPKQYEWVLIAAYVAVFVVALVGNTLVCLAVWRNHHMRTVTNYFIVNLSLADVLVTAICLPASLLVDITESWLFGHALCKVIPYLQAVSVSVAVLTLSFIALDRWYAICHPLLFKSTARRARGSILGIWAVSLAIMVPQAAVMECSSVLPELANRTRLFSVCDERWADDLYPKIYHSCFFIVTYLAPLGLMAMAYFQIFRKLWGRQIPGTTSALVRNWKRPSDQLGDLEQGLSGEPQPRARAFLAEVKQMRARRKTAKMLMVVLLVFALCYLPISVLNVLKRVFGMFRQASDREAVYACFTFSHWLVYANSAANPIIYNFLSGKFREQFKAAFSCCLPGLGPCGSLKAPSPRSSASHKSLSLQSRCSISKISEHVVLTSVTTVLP
OX1R antag-2: OX1R (human) antagonism. OX1R-expressing cells, FRET antagonist read-out. inhibition, % at 6.6 µM. 330,000 compounds, 1.8% hits; in the data active = inhibition mostly above about 38%, no sharp cut-off; inactive = mostly below about 40%;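 note: 0% = agonist challenge alone and 100% = reference antagonist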
M1 PAM parental: counter-screen for M1 PAMs: effect in parental CHO-K1 cells; activation, % at 3 µM; ATP EC20, Fluo-8 calcium fluorescence; 0% at ATP EC20, 100% at ATP max; AID 602247; 360,000 compounds, 0.02% hits;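 active = activation above the run cutoff, the mean activation of all test compounds plus 3 SD, cut at about 40% in these data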;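 note: peak over basal fluorescence ratio in a 140 s read after ATP addition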
CHO-K1 Ca antag: M1 antagonist counterscreen hit in parental CHO-K1 cells; ATP-induced calcium, Fluo-8 fluorescence; inhibition, % at 3 µM; 360,000 compounds, 0.6% hits; AID 602250;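 active = inhibition above a per-plate cutoff, the plate's mean sample inhibition plus 3 SD, cut at about 24% in these data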;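 note: 0% = DMSO plus EC80 ATP and 100% = DMSO alone without ATP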
CHO parental Ca: counter-screen: ATP calcium response change in parental CHO cells. parental CHO-K1, ATP-induced calcium, Fluo-8 fluorescence. inhibition, % at 5.6 µM. 330,000 compounds, 0.63% hits;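 active = inhibition above that plate's mean sample inhibition plus 3 SD, cut at about 26% in these data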;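 note: 0% = ATP-challenged DMSO wells and 100% = DMSO wells without ATP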
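Test system: untransfected parental CHO cell line; also added: ATP stimulus; dosing: 5.6 µM, single dose; signal: calcium-sensitive Fluo-8 fluorescence; measure: percent inhibition of ATP-evoked calcium rise, normalized to controls; benchmarks: low control ATP plus DMSO, high control DMSO only; replication: one well per compound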
Active calls of the source: *; nt = not tested or not shown; + = active, no number. This is a sample that favours compounds with a hit; in the whole collection about 2.9% have one here.

SMILES	CHO-K1 Ca ag	OX1R antag-1	OX1R antag-2	M1 PAM parental	CHO-K1 Ca antag	CHO parental Ca
Cc1cc(C)cc(OCC(=O)NNC(=O)c2cc3ccccc3o2)c1	1	-4	9	23	-15	-11
O=C(CSc1ncnc2nc[nH]c12)Nc1nnc(SCc2ccc(Cl)c(Cl)c2)s1	1	-26	23	-5	-3	-10
O=C(Cc1ccc(S(=O)(=O)N2CCOCC2)s1)N1CCN(S(=O)(=O)c2ccc(Cl)cc2)CC1	8	-3	13	18	3	-2
COc1ccc(NS(=O)(=O)c2ccc(C(=O)N3CCC(C)CC3)cc2)cc1	31*	21	9	-11	-5	3
CC1(C(=O)NS(=O)(=O)c2ccccc2Cl)CCN1C(=O)C1CCCCC1 (centres undefined)	0	nt	nt	3	9	nt
CCc1sc(C(=O)NCCc2ccc(S(N)(=O)=O)cc2)cc1Br	0	-7	18	-12	29*	-11
COc1ccccc1NS(=O)(=O)c1ccc(C(=O)N2CCCCCCC2)cc1	4	13	26*	8	-10	-4
Cc1ccc(NC(=O)c2ccc(-n3cccn3)c([N+](=O)[O-])c2)cc1	5	-15	17	15	-3	4
CCc1ccccc1NC(=O)Nc1cc(F)ccc1F	25*	-12	12	6	13	1
COc1ccccc1CNS(=O)(=O)c1ccc2c(c1)CC(C)N2C(=O)C1CC1 (centres undefined)	15	17	33	5	-15	-3
CCCNS(=O)(=O)c1cccc(C(=O)OCc2cc(=O)oc3cc(OC)ccc23)c1	16*	55*	47	2	1	26
CCc1n[nH]c(=S)n1/N=C/c1cccc2ccccc12	18*	-21	3	5	-4	-19
CC(=O)OCCN1C(=O)c2cccc3cc([N+](=O)[O-])cc(c23)C1=O	nt	-3	69*	nt	nt	-14
CC(=O)Nc1cc(-c2cccc(N)c2)cn2c(-c3ccccc3)cnc12	1	nt	nt	-12	7	nt
CCOc1ccc(C(=O)C[n+]2cccc3cc(C)ccc32)cc1	2	1	47*	21	-6	-9
C[C@H](CO)N1C[C@H](C)[C@@H](CN(C)Cc2cncnc2)Oc2cc(Br)ccc2S1(=O)=O	2	nt	nt	1	4	nt
CCOc1cc(CNCCO)cc(Br)c1OCc1ccccc1	3	8	15	9	10	-7
COc1cccc(CNC(=O)c2cc3oc4ccccc4c3n2C)c1OC	0	-18	33	-3	11	-19
COc1cc(/C=C(\C#N)C(N)=O)ccc1OCc1c(C)no[n+]1[O-]	3	-6	2	16	-12	1
CCN(CC)c1ccc(C(=O)OCC(=O)Nc2ccccc2-c2ccccc2)cc1	1	-3	49*	20	7	67*
COCCN1C[C@@H](CO)O[C@@H](n2cnc3c(N(C)C(C)C)ncnc32)C1	0	nt	nt	5	-2	nt
O=C1c2cccc3cc([N+](=O)[O-])cc(c23)C(=O)N1CC1CCCO1 (centres undefined)	0	-22	60*	-14	3	-4
Cc1oc2c(c1C(=O)c1ccccc1)C(=O)C(=O)c1ccccc1-2	5	5	+	21	-20	-16
Cc1ccc(CS(=O)Cc2ccc(C(=O)N3CCN(c4cccc(C)c4C)CC3)o2)cc1 (centres undefined)	9	nt	nt	12	-2	nt
CC(C)(C)c1cc(C(=O)NNC(=O)Nc2ccccc2)n(Cc2ccccc2)n1	5	-20	10	6	2	17
SMILES	CHO-K1 Ca ag	OX1R antag-1	OX1R antag-2	M1 PAM parental	CHO-K1 Ca antag	CHO parental Ca
NC(=O)CSc1nc2ccccc2n1Cc1ccccc1	22*	-9	45	17	0	-20
Cc1ccc(S(=O)(=O)NCCn2nc(C)cc2C)cc1	1	-18	19	30	-20	0
c1ccc(-c2cncn2-c2ccccc2)cc1	0	-8	16	14	-12	-2
CC(=O)OCCNc1cc(Sc2nc3ccccc3[nH]2)c2nonc2c1[N+](=O)[O-]	-1	29	98*	6	15	48*
CC1CCN(C(=O)COC(=O)c2ccc(Br)o2)CC1	1	4	13	19	-11	-8
Cc1cc(NC(=O)c2ccc(N(C)S(=O)(=O)c3ccccc3)cc2)no1	17*	-3	14	-5	-19	-8
N#C/C(=C/c1ccccc1OCc1ccc(F)cc1)c1ccc(C(=O)O)cc1	1	-16	18	14	-10	-5
Cc1nn(Cc2ccc(Cl)c(Cl)c2)c(C)c1NC(=O)c1cc(CC(C)C)on1	6	-27	17	8	2	33*
C=CCn1c(SC)nnc1-c1cccc([N+](=O)[O-])c1	2	-3	53*	31	-20	-7
Cc1nc(SCc2nc3ccccc3[nH]2)c2oc3cc([N+](=O)[O-])ccc3c2n1	0	-20	22	13	-14	-24
S=C(NCCCc1ccccc1)Nc1ccccc1Cl	15*	9	33	-8	20	18
S=C(NCCc1ccccc1)Nc1ccccc1Cl	0	3	20	8	-4	19
CCn1c(SCC(=O)c2ccccc2)nnc1-c1cccs1	0	-8	22	-9	26*	-5
COc1ccc(S(=O)(=O)N2CCN(C(=O)c3ccc(=O)[nH]n3)CC2)cc1OC	16*	nt	nt	3	8	nt
CC(OC(=O)CSCC(=O)Nc1ccc(Cl)cc1)C(=O)N(C)Cc1ccccc1 (centres undefined)	9	nt	nt	9	-14	nt
COc1ccc(-c2noc(C3CCCN(S(=O)(=O)c4cccc(Cl)c4C)C3)n2)cc1OC (centres undefined)	0	4	45*	10	-8	-30
CC(C)c1ccc2oc(-c3cc(N)ccc3O)nc2c1	0	-12	10	-6	24*	-6
Cc1nn(CCO)c2nc(-c3cccs3)cc(C(F)(F)F)c12	0	-31	4	-12	24*	-29
CCCCN1C(=O)C(CC(=O)NCc2cccc3ccccc23)CC(C(=O)N2CCCCCC2)=C1C (centres undefined)	2	nt	nt	9	-23	nt
CCCCC(=O)Nc1ccc(C(=O)Nc2nc(CC(=O)OCC)cs2)cc1	21*	16	7	17	2	-8
COc1ccc(NC(=O)c2cc(-c3ccc(OC)c(OC)c3)on2)cc1OC	0	-17	14	-4	0	-11
CC(C)c1cccc(C(C)C)c1NC(=O)COC(=O)c1ccc2c(c1)S(=O)(=O)c1ccccc1C2=O	5	-11	16	20	-5	-8
COc1ccc(/C=N/NC(=O)c2nc(-c3ccccc3)n(-c3ccccc3)n2)cc1OC	1	9	47	-9	25*	-19
